Assays:
DU-145 = assay: Antiproliferative activity against human DU145 cells after 72 hrs by MTT assay; assay type: functional, cell-based; conditions: DU-145, 72 h
A549 = assay: Antiproliferative activity against human A549 cells after 72 hrs by MTT assay; assay type: functional, cell-based; conditions: A549, 72 h
SH-SY5Y = assay: Antiproliferative activity against human SH-SY5Y cells after 72 hrs by MTT assay; assay type: functional, cell-based
MCF7 = assay: Antiproliferative activity against human MCF7 cells after 72 hrs by MTT assay; assay type: functional, cell-based; conditions: MCF7, 72 h
HepG2 [1] = assay: Antiproliferative activity against human HepG2 cells after 72 hrs by MTT assay; assay type: functional, cell-based; conditions: HepG2, 72 h
HepG2 [2] = assay: Cytotoxicity against human HepG2 cells at 10 uM after 48 hrs by LDH release assay (reference value: 100%); assay type: functional
Procedure, shortened: (§1)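 LDH release. HepG2 cells at 1.0 × 10^5/well were incubated 24 h at 37 °C, then treated at 2.5–40 µM for 48 h. Cells lysed with 2% lysate for 1 h gave the full-release (100%) reference; medium-only cells were the low control. LDH in the supernatant was measured per kit. Triplicates, three independent repeats.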

HepG2 [3] = assay: Cytotoxicity against human HepG2 cells at 2.5 uM after 48 hrs by LDH release assay (reference value: 100%); assay type: functional; procedure, shortened: as §1
HepG2 [4] = assay: Cytotoxicity against human HepG2 cells at 20 uM after 48 hrs by LDH release assay (reference value: 100%); assay type: functional; procedure, shortened: as §1
HepG2 [5] = assay: Cytotoxicity against human HepG2 cells at 5 uM after 48 hrs by LDH release assay (reference value: 100%); assay type: functional
Procedure, shortened: (§2)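 HepG2 seeded at 1.0 × 10^5 cells/well, grown 24 h at 37 °C in 5% CO2, then dosed for 48 h. LDH in supernatant read on plate reader per kit. Maximal release (100% cytotoxicity) came from lysis with 2% (V/V) lysate for 1 h at 37 °C; medium-only cells served as natural release. Triplicate, three independent runs.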

HepG2 [6] = assay: Cytotoxicity against human HepG2 cells at 40 uM after 48 hrs by LDH release assay (reference value: 100%); assay type: functional; procedure, shortened: as §2

Row | Structure (SMILES) | IC50 (DU-145) [µM] | IC50 (A549) [µM] | IC50 (SH-SY5Y) [µM] | IC50 (MCF7) [µM] | IC50 (HepG2 [1]) [µM] | Activity (HepG2 [2]) [%] | Activity (HepG2 [3]) [%] | Activity (HepG2 [4]) [%] | Activity (HepG2 [5]) [%] | Activity (HepG2 [6]) [%]
1 | COc1cc2c(Nc3ccc(C#N)cc3)ncnc2cc1OCCCN1CCCC1 | 14.4 | 21.8 | 8.08 | 16.2 | 20.9 |  |  |  |  | 
2 | COc1cc2c(Nc3ccc(C#N)cc3)ncnc2cc1OCCCN1CCC(CO)CC1 | 53.2 | > 100 | 21.6 | 35.1 | 61.8 |  |  |  |  | 
3 | COc1cc2c(Nc3ccc(C#N)cc3)ncnc2cc1OCCCN(CCO)CCO | 20.2 | 26.1 | 48.1 | 36.8 | 40.3 |  |  |  |  | 
4 | COc1cc2c(Nc3ccc(C#N)cc3)ncnc2cc1OCCCN1CCOCC1 | 98.2 | 59.4 | > 100 | > 100 | 0.77 |  |  |  |  | 
5 | COc1cc2c(Nc3ccccc3C#N)ncnc2cc1OCCCN1CCCCC1 | 15.3 | 14.7 | 13.4 | 15.2 | 14.2 |  |  |  |  | 
6 | COc1cc2c(Nc3ccc(C#N)cc3)ncnc2cc1OCCCN1CCN(C)CC1 | 46.5 | 48.8 | 13 | 71.1 | 13.8 |  |  |  |  | 
7 | COc1cc2c(Nc3ccc(C#N)cc3)ncnc2cc1OCCCN(C)C | 35.2 | 60.5 | 34.9 | 45 | > 100 |  |  |  |  | 
8 | COc1cc2c(Nc3ccc(C#N)cc3)ncnc2cc1OCCCN1CCCCC1CCO (stereo not given) | > 100 | > 100 | > 100 | > 100 | > 100 |  |  |  |  | 
9 | COc1cc2c(Nc3cccc(C#N)c3)ncnc2cc1OCCCN1CCOCC1 | 77.8 | 65.5 | > 100 | > 100 | 1.89 |  |  |  |  | 
10 | COc1cc2c(Nc3ccc(C#N)cc3)ncnc2cc1OCCCN(CCO)Cc1ccccc1 | > 100 | 47.4 | > 100 | > 100 | > 100 |  |  |  |  | 
11 | COc1cc2c(Nc3ccccc3C#N)ncnc2cc1OCCCN1CCC(C)CC1 | 11.9 | 22.7 | 29 | 31.9 | 4.03 |  |  |  |  | 
12 | CCN1CCN(CCCOc2cc3ncnc(Nc4cccc(C#N)c4)c3cc2OC)CC1 | 18.2 | 18.7 | 6.27 | 19.9 | 13.7 |  |  |  |  | 
13 | CCN(CC)CCCOc1cc2ncnc(Nc3ccc(C#N)cc3)c2cc1OC | 68.9 | 50.6 | > 100 | > 100 | 59.4 |  |  |  |  | 
14 | COc1cc2ncnc(Nc3ccc(F)c(Cl)c3)c2cc1OCCCN1CCOCC1 [GEFITINIB] |  |  |  |  |  | 45.36 | 42.08 | 45.24 | 48.69 | 47.62
15 | CCN1CCN(CCCOc2cc3ncnc(Nc4ccc(C#N)cc4)c3cc2OC)CC1 | 34.4 | 16 | 5.44 | 29.9 | 9.58 |  |  |  |  | 
16 | COc1cc2c(Nc3ccc(C#N)cc3)ncnc2cc1OCCCN1CCC(C)CC1 | 16.6 | 32.3 | 7.9 | 43.1 | 32.1 |  |  |  |  | 
17 | COc1cc2c(Nc3cccc(C#N)c3)ncnc2cc1OCCCN1CCCC1 | 19.1 | 39.9 | 10.6 | 33.9 | 18.2 |  |  |  |  | 
18 | COc1cc2c(Nc3ccc(C#N)cc3)ncnc2cc1OCCCN1CCC(N2CCCCC2)CC1 | 15.6 | 30.7 | 9.81 | 19.6 | 8.84 |  |  |  |  | 
19 | COc1cc2c(Nc3ccccc3C#N)ncnc2cc1OCCCN1CCCC1 | 18.7 | 21.8 | 28.9 | 16.2 | 24.5 |  |  |  |  | 
20 | COc1cc2c(Nc3ccc(C#N)cc3)ncnc2cc1OCCCN(C)Cc1ccccc1 | > 100 | > 100 | > 100 | > 100 | > 100 |  |  |  |  | 
21 | COc1cc2c(Nc3cccc(C#N)c3)ncnc2cc1OCCCN1CCCCC1 | 29.1 | 37 | 11.2 | 44.8 | 29.5 |  |  |  |  | 

Second part, led by results:

Row | IC50 (DU-145) [µM] | IC50 (A549) [µM] | IC50 (SH-SY5Y) [µM] | IC50 (MCF7) [µM] | IC50 (HepG2 [1]) [µM] | Structure (SMILES) | Activity (HepG2 [2]) [%] | Activity (HepG2 [3]) [%] | Activity (HepG2 [4]) [%] | Activity (HepG2 [5]) [%] | Activity (HepG2 [6]) [%]
22 | 19.4 | 23.4 | 32.4 | 17.8 | 26.4 | COc1cc2c(Nc3ccccc3C#N)ncnc2cc1OCCCN1CCN(C)CC1 |  |  |  |  | 
23 | 17.4 | 29 | 83.7 | 41.4 | 45.2 | COc1cc2c(Nc3ccc(C#N)cc3)ncnc2cc1OCCCN(C)CCO |  |  |  |  | 
24 | > 100 | > 100 | > 100 | > 100 | > 100 | COc1cc2c(Nc3ccc(C#N)cc3)ncnc2cc1OCCCN1CCc2ccccc2C1 |  |  |  |  | 
25 | 28.3 | 42.4 | 24.3 | 31 | 33.6 | COc1cc2c(Nc3ccc(C#N)cc3)ncnc2cc1OCCCN1CCC(N(C)C)CC1 |  |  |  |  | 
26 | 17.7 | 18.7 | 7.33 | 24.4 | 18.2 | COc1cc2c(Nc3cccc(C#N)c3)ncnc2cc1OCCCN1CCC(C)CC1 |  |  |  |  | 
27 | 12.1 | 27.7 | 6.89 | 23.1 | 18.3 | COc1cc2c(Nc3cccc(C#N)c3)ncnc2cc1OCCCN1CCN(C)CC1 |  |  |  |  | 
28 | 68.5 | 46.8 | > 100 | 98.4 | 3.68 | COc1cc2c(Nc3ccccc3C#N)ncnc2cc1OCCCN1CCOCC1 |  |  |  |  | 
29 | 74.9 | 29.9 | > 100 | > 100 | 67.9 | COc1cc2c(Nc3ccc(C#N)cc3)ncnc2cc1OCCCN1CCC(O)CC1 |  |  |  |  | 
30 | 22.9 | 25.4 | 31.6 | 22.9 | 12.6 | COc1cc2c(Nc3ccc(C#N)cc3)ncnc2cc1OCCCN1CCN(c2ccncc2)CC1 |  |  |  |  | 
31 | 24.4 | 23.5 | 18.8 | 35.1 | 20.7 | COc1cc2c(Nc3ccc(C#N)cc3)ncnc2cc1OCCCN1CCCCC1 |  |  |  |  | 
32 | 29.3 | 9.82 | 36.8 | 25.2 | 28.1 | COc1cc2c(Nc3ccc(C#N)cc3)ncnc2cc1OCCCN1CCN(CCO)CC1 |  |  |  |  | 
33 | 52.3 | 89.9 | 47.2 | 34.9 | 57.7 | CCOC(=O)C1CCN(CCCOc2cc3ncnc(Nc4ccc(C#N)cc4)c3cc2OC)CC1 |  |  |  |  | 
34 | 5.87 | 6.91 | 12.6 | 9.07 | 2.11 | CCN1CCN(CCCOc2cc3ncnc(Nc4ccccc4C#N)c3cc2OC)CC1 |  |  |  |  | 

Reference: ChEMBL document CHEMBL4130355, “Development of a series of novel 4-anlinoquinazoline derivatives possessing quinazoline skeleton: Design, synthesis, EGFR kinase inhibitory efficacy, and evaluation of anticancer activities in vitro” (Eur J Med Chem, 2017)
